Measured values taken from publication PMC3821739 (Organic & biomolecular chemistry, 2013).
Where two headings read alike, the source gives them in different places.

Assays:
RRE = details: cited from earlier work
stem B deleted RNA = assay: Dot blot assay with RRE IIB variant stem B deleted RNA; format: binding, HIV-1
RRE IIB DNA = assay: Dot blot assay with DNA of the same RRE IIB sequence; format: binding, HIV-1
[1] = test system: loop A(A-G)/B/bulge A deleted RNA; assay: Dot blot assay with RRE IIB variant loop A; format: binding, HIV-1
[2] = test system: loop A/B/bulge A deleted RNA; assay: Dot blot assay with RRE IIB variant loop A/B/bulge A deleted RNA; format: binding, HIV-1
hexaloop RNA = assay: Dot blot assay with RRE IIB variant hexaloop RNA; format: binding, HIV-1
HIV-1 RRE IIB RNA [3] = details: read-out: binding affinity (Kd) of hit BPBA; dot blot; cited from earlier work
HIV-1 RRE IIB RNA [4] = assay: Dot blot assay, dissociation constant with wild-type RRE IIB RNA; format: binding; details: for loss of binding affinity compared to BPBA1: RRE IIB
[5] = test system: stem A/loop A deleted RNA; assay: Dot blot assay with RRE IIB variant stem A/loop A deleted RNA; format: binding, HIV-1
[6] = target: loop B/bulge A deleted RNA; assay: Dot blot assay with RRE IIB variant loop B/bulge A deleted RNA; format: binding, HIV-1
RRE IIB = assay: RNase protection; format: binding, HIV-1; details: on ice
In short: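 5′-³²P-labelled RRE-IIB (10 nM) mixed with unlabelled RRE-IIB (200 nM), refolded at 95 °C for 3 min, then snap-cooled on ice. Test compound added in 10 mM Tris pH 7, 100 mM KCl, 10 mM MgCl₂, then 4 hr on ice. Digestion on ice: RNase V1 0.002 U for 10 min; T1 1 U or A 20 ng for 1 hr. Stopped by precipitation, run on 12% urea PAGE with an alkaline-hydrolysis ladder, autoradiography.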

## NC[C@@H]1O[C@H](O[C@H]2[C@@H](O)[C@H](O[C@@H]3[C@@H](O)[C@H](N)C[C@H](N)[C@H]3O[C@H]3O[C@H](CN)[C@@H](O)[C@H](O)[C@H]3N)O[C@@H]2CO)[C@H](N)[C@@H](O)[C@@H]1O [neomycin B]
RRE
  binding to RRE: submicromolar

## (WKK)2*KBBAYWY [BPBA1]
Stem B deleted RNA
  Kd: 3.7 µM
RRE IIB DNA; RRE IIB RNA versus RRE IIB DNA
  selectivity toward RNA over DNA: 23 fold
RRE IIB DNA; read-out: dissociation constant
  Kd: 31.8 ± 6.6 µM
[1]
  lower affinity relative to RRE IIB: > 10 fold
[2]
  loss in binding affinity / selectivity relative to RRE IIB: > 75 fold
Hexaloop RNA
  increase of Kd compared to the wild type: ~ 3 fold
HIV-1 RRE IIB RNA [3]
  Kd: 1.4 µM
HIV-1 RRE IIB RNA [4]; read-out: observed Kd in the presence of competing tRNA, 10-fold molar excess of bacterial tRNA relative to RRE IIB
  Kd: 2.1 µM
[5]
  lower affinity relative to RRE IIB: > 10 fold
[6]
  Kd: 8.7 µM
  lower affinity relative to RRE IIB: 6 fold
RRE IIB; BPBA1 up to 20 µM
  protection of RRE IIB from cleavage by RNase A: visibly protected U7, C21, and U36
  protection of RRE IIB from cleavage by RNase T1: no noticeable changes in band intensity
RRE IIB; region A16 through G19, BPBA1 0.2 µM to 20 µM
  protection of RRE IIB from cleavage by RNase V1: concentration dependent protection

## Ac(WKK)*KBBAYWY [LPBA3]
HIV-1 RRE IIB RNA [4]
  loss of binding affinity compared to BPBA1: > 50 fold

## WKKGKBBAYWY [LPBA1]
HIV-1 RRE IIB RNA [4]
  loss of binding affinity compared to BPBA1: > 50 fold

## WKKGKBBAYWYWKK [LPBA5]
HIV-1 RRE IIB RNA [4]
  loss of binding affinity compared to BPBA1: at least 5 fold

## WKKWKKGKBBAYWY [LPBA4]
HIV-1 RRE IIB RNA [4]
  loss of binding affinity compared to BPBA1: at least 5 fold
